This is a sample that favours compounds with a hit; in the whole collection about 4.8% have one here.
STAT1 activator = STAT1 signaling activation; NIH 3T3 STAT1-luciferase reporter, IFN-gamma, luminescence; 100% = IFN-gamma alone, no compound; activation (% of control), % at 5.5 µM; hit rate 2.6% among 200,000;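 active = activation above the screen-wide mean activation plus 3 SD, cut at about 130% in these data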
NF-kB expr up = raises NF-kB expression in human neuronal cells; NF-kB reporter expression; active compounds read high; fold change at 12.5 µM; hit rate 1.6% among 190,000; AID 1239; in the data active = fold change above about 3.3
APP 5UTR inh = APP translation inhibition; SH-SY5Y APP 5'UTR-luciferase reporter, luminescence; inhibition, % at 2 µM; hit rate 0.82% among 190,000;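 active = inhibition above a set limit, derived from the sample mean plus 3 SD, cut at about 45% in these data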
APP 5'UTR act = APP 5'UTR luciferase reporter activation; SH-SY5Y APP 5'UTR luciferase reporter, luminescence; zero percent = DMSO vehicle wells; activation, % at 2 µM; hit rate 1% among 190,000; AID 1276;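 active = activation above a set limit, based on mean plus 3 SD of controls, cut at about 140% in these data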
FLuc inh counter = counter-screen for luciferase assay inhibitors: firefly luciferase inhibition; ATPLite firefly luciferase biochemical luminescence, 10 min; P08659; hit rate 1.5% among 200,000; inhibition, % at 10 µM;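 active = inhibition above about 50% when tested at 10 µM, limit read from the data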
Target sequence (P08659 whole entry, looked up): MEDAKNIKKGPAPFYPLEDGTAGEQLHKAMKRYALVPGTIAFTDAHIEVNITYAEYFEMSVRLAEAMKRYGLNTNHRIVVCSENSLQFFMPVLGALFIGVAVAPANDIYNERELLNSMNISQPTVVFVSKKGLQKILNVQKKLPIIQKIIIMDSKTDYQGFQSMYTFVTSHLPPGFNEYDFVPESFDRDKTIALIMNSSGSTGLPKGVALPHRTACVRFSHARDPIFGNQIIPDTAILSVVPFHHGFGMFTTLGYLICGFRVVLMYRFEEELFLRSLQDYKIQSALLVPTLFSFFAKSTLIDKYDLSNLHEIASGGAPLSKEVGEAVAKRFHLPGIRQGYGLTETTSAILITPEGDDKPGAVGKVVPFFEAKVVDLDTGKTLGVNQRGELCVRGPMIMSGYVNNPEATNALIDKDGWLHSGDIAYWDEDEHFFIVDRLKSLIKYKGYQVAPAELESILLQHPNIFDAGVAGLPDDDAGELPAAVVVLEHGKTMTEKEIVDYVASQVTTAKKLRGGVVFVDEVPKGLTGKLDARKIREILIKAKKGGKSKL
FLuc act counter = affects firefly luciferase, flagging false hits in luciferase stimulation screens; P08659; AID 1027; activation factor at 10 µM; ATPlite luciferase biochemical, luminescence, 10 min; 0 = ATP-free wells, 1 = DMSO control; 200,000 tested, under 10 active;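 active = luciferase activation factor, scaled between plate controls, of at least 2 with compound at 10 µM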
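Assay system: Luciferase/luciferin reagent mix; Medium: PBS as buffer for the ATP substrate; Dosing: test compounds dosed from 2 mM stocks in 100% DMSO; Times: 10 min, room temperature; Signal: luminescence from luciferase reaction; Read-out: luciferase activation; Controls: No-ATP low control, compound-free enzyme-plus-ATP high control.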
Hits are given with their value; - = inactive; . = not tested or not shown.

SMILES	STAT1 activator	NF-kB expr up	APP 5UTR inh	APP 5'UTR act	FLuc inh counter	FLuc act counter
Cc1cccc(NC(=O)c2csnn2)n1	-	13.2	-	-	-	-
CCCN(CCO)Cc1ccc(F)c(Br)c1	-	-	-	-	-	-
COC(=O)c1cccc(NC(=O)Nc2ccc(Cl)c(Cl)c2)c1	-	-	-	-	-	-
CN(C)c1ccc(N=Nc2ccccc2C(=O)OCC(=O)N2CCCC2)cc1	-	-	-	-	70	-
Cc1ccc(C(=O)CSc2ncnc3ccccc23)o1	159.4	-	-	-	-	-
COc1ccc(C(=O)c2nccc3ccccc23)cc1	-	-	-	-	-	-
CS(=O)(=O)N1CCC(C(=O)N2CCN(c3ccccc3F)CC2)CC1	-	-	-	-	-	-
CC(=O)Nc1sc2c(c1C#N)CCCC2	-	-	-	-	-	-
CCOC(=O)c1c(C)[nH]c(C(=O)Nc2ccc3c(c2)OCO3)c1C	141	7.8	-	164	-	-
O=S1(=O)N=C2CCCCCN2C(c2ccc(Br)cc2)N1 (configuration not stated)	-	-	-	-	-	-
Cc1cc(O)ccc1NC(=O)CCN1C(=O)c2ccc([N+](=O)[O-])cc2C1=O	-	-	-	-	-	-
S=c1sc2c(Cl)ncnc2n1-c1ccccc1	-	-	64.9	-	-	-
Cc1cccc(NC(=O)c2cnc3n(c2=O)CCS3)c1	132	-	-	-	-	-
O=S(=O)(NCCOCC(F)(F)F)c1ccc2oc3ccccc3c2c1	-	-	-	-	-	-
CSCCOC(=O)c1[nH]c2c(c1C)C(=O)CC(c1ccco1)C2 (configuration not stated)	-	-	95	-	-	-
CC(=O)Cc1nsc(Nc2ccc3c(c2)OCCO3)n1	148	-	-	-	-	-
O=C(COC(=O)c1n[nH]c(=O)c2ccccc12)c1ccc(Br)cc1	-	-	-	-	-	-
Cn1nnc(NC(=O)c2ccc3ccccc3c2)n1	-	-	-	-	-	-
Cc1ccc(Nc2nc(CSc3nnc(-c4ccncc4)n3C)cs2)cc1	-	4.41	-	-	89.9	-
CCOC(=O)CNC(=O)c1cc(-c2ccccn2)nc2c(C)c(Cl)ccc12	-	-	-	-	-	-
CCCNc1c(NC(C)=O)c(=O)oc2ccccc12	-	-	-	-	-	-
C=CCn1c(SCC(=O)Nc2ccc(C(=O)OCC)cc2)nnc1-c1cccs1	-	-	-	-	-	-
CSc1ncccc1-c1nc2ccccc2[nH]1	-	-	-	-	-	-
COc1ccc(CNC(=O)c2coc(=O)c3ccccc23)cc1	-	-	-	-	-	-
O=C(Cn1cnc2cc([N+](=O)[O-])ccc2c1=O)NC(c1ccccc1)c1ccccc1	-	-	-	-	-	-
SMILES	STAT1 activator	NF-kB expr up	APP 5UTR inh	APP 5'UTR act	FLuc inh counter	FLuc act counter
O=C(NN=C1CCCCCCC1)c1ccccn1	-	-	-	170.0	-	-
COc1cccc(NC(=O)c2cccc(OC)c2OC)c1	136	-	-	-	-	-
COc1ccc(Cc2nnc(NC(=O)c3cccs3)s2)cc1OC	-	-	-	-	-	-
Cc1ccc2cc3c(N)c4c(C)ccc(C)c4nc3nc2c1	-	-	56	-	-	-
CC(C)(C)C(=O)Nc1ccc(-c2cn3ccsc3n2)cc1	-	3.3	-	158	96	-
CCOC(=O)C1(Cc2ccc(OC)cc2)CCN(C(=O)c2cncs2)CC1	-	-	-	-	-	-
O=C(CSc1nc2[nH]ncc2c(=O)[nH]1)N1CCCCC1	-	-	-	-	-	-
Cc1c(C(=O)OCc2ccccc2)[nH]c2c1C(=O)CC(c1ccco1)C2 (configuration not stated)	-	-	94	-	-	-
COc1ccc(N/C=C\C(=O)c2ccc3c(c2)OCO3)cc1	-	8.4	-	-	89	-
COc1ccc(S(=O)(=O)N(C)C)cc1NC(C)C(=O)Nc1cccc(C#N)c1 (configuration not stated)	-	-	-	-	-	-
O=C(/C=C\Nc1cccc(F)c1)c1cccs1	149.1	7.68	-	188.6	78.7	-
Cc1ccc(CSc2nc3ccccc3cc2C=O)cc1	-	-	94	-	-	-
COc1ccc2[nH]c(-c3cccc(F)c3)cc(=O)c2c1	-	5.5	93	-	-	-
O=C(OCn1ncc(Cl)c(Cl)c1=O)c1ccccc1Cl	-	-	86.8	-	-	-
Nc1nc(-c2cccc(NS(=O)(=O)c3ccccc3)c2)cs1	-	-	-	-	-	-
Cc1cccc(NC(=O)c2n[nH]c([N+](=O)[O-])c2Br)c1C	-	4.1	-	-	-	-
CC(=O)c1nc2ccccc2n1CCc1ccccc1	-	-	-	-	-	-
O=C(N/N=C/c1cccc([N+](=O)[O-])c1)C1CC(=O)N(c2ccc(F)cc2)C1 (configuration not stated)	-	-	-	-	-	-
CCOc1ccc(OCCn2nnc3ccccc3c2=O)cc1	-	4.6	-	-	-	-
O=C(Nc1ccc2c(c1)OCCO2)c1c(F)c(F)c(F)c(F)c1F	-	-	-	.	-	-
Cc1ccc(OCCOc2ccc(Br)cc2)c([N+](=O)[O-])n1	135	-	-	-	-	-
COc1cc([C@@H]2c3cc4c(cc3[C@H](O)[C@H]3COC(=O)[C@H]23)OCO4)cc(OC)c1OC	-	3.9	94	-	-	-
COCCOC(=O)c1[nH]c2c(c1C)C(=O)CC(c1ccccc1)C2 (configuration not stated)	-	3.8	92	-	-	-
Cc1cccc(Nc2nc(-c3ccncc3)cs2)c1	130	-	-	-	-	-
N#CCC(=O)Nn1c(=S)[nH]c2ccccc2c1=O	-	-	-	-	-	-
SMILES	STAT1 activator	NF-kB expr up	APP 5UTR inh	APP 5'UTR act	FLuc inh counter	FLuc act counter
CC(=O)N1CCc2c(sc(NC(=O)c3ccc4c(c3)OCCO4)c2C#N)C1	-	-	59	-	-	-
O=C(NCC1CCCO1)c1onc(CSc2cccc3ccccc23)c1C(=O)O (configuration not stated)	-	-	-	-	-	-
O=C(NCc1ccc2c(c1)OCO2)c1ccccn1	-	-	-	-	-	-
O=C(/C=C\Nc1ccc2c(c1)OCO2)c1ccc2c(c1)OCO2	-	8	-	197	89	-
CC(=O)c1c(C)[nH]c(C2=NNC(=NC(C)(C)C)SC2)c1C	-	-	-	-	-	-
Cc1cc2nc(-c3ccc(SCC(=O)Nc4ccc(S(=O)(=O)N5CCCC5)cc4)nc3)[nH]c2cc1C	140	-	-	153	72	-
CCOc1ccc(OCc2ccc(C(=O)OCc3ccccn3)o2)cc1	-	4.43	-	-	-	-
CCOc1ccc(C(=O)NNC2CC(=O)N(Cc3ccc(Cl)cc3)C2=O)cc1OC (configuration not stated)	-	-	-	-	-	-
